In the array DNA melting data of Ke et al. (doi:10.1101/2024.01.08.574731):

Experiments:
[1] = folding enthalpy; higher = less favourable; fluorescence melt of hairpins on a sequencing array, two-state fit; details: sodium 0.088 M
Procedure, shortened: (§1)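 Folding enthalpy and melting temperature come from bootstrapped two-state fits to Cy3 fluorescence of library hairpins carrying annealed Cy3 and quencher oligos on a sequenced MiSeq flow cell. Imaging was done in 50 mM Na-HEPES pH 8.0, 25 mM NaCl, stepping by 2.5 °C up to 60 °C, and signals were normalised to pre-quench Cy3 and to control constructs. Results of four replicates were combined by inverse variance, and fitted temperatures were raised by 9.35 °C to match UV melts.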

[2] = melting temperature; fluorescence melt of hairpins on a sequencing array, two-state fit, raised by 9.35 °C to match UV melts; details: sodium 0.088 M
Procedure, shortened: as §1

| Sequence | folding enthalpy [1] | Tm [2] |
| --- | --- | --- |
| GATCGTTTCGACGATC ((((((....)))))) | -43.1 kcal/mol | 57.7 °C |
| GCTTCGCGAAAGCAGAGC (((..((....))..))) | -18.2 kcal/mol | 48.3 °C |
| GCCTAGCGAAAGCTTTGC ((..(((....)))..)) | -12 kcal/mol | 33.4 °C |
| CGACGCCGGAAACGGTCG (((..(((....)))))) | -18.3 kcal/mol | 44.3 °C |
| GCAAAGCGAAAGCTTCGC ((.((((....)))).)) | -23.8 kcal/mol | 55.8 °C |
| GTGTTCACGAAAGTGCAC (((..(((....)))))) | -20.7 kcal/mol | 42.3 °C |
| GGTGTCGGAAACGGTACC (((..((....))..))) | -28.6 kcal/mol | 40.9 °C |
| GCGATCGAAAGATACCGC ((((((....)))..))) | -23.8 kcal/mol | 37.2 °C |
| CGATTACGGAAACGTTCG (((..(((....)))))) | -21.5 kcal/mol | 38.5 °C |
| GGAGAAGGAAACTTCTTC (.(((((....))))).) | -23.1 kcal/mol | 36.7 °C |
| GCGGTTTCCCGC ((((....)))) | -25 kcal/mol | 56.2 °C |
| TCGGAGAAATCCGA (((((....))))) | -16.8 kcal/mol | 47.3 °C |
| GATCGGTATACCGATC ((((((....)))))) | -36.7 kcal/mol | 64.3 °C |
| GGATCCGGAAACAGATCC (((((.(....).))))) | -33.1 kcal/mol | 41.6 °C |
| GAGGGAGGAAACCCCCTC (((((.(....).))))) | -28.5 kcal/mol | 46.3 °C |
| GTCGCCGAAAGGCGAGAC ((((((....)))..))) | -7.32 kcal/mol | 51.8 °C |
| GATCTAAGTATAGATC ((((((....)))))) | -27.7 kcal/mol | 37.9 °C |
| GAGTGGGGAAACCTACTC ((((.((....)).)))) | -30.6 kcal/mol | 46.4 °C |
| GACGCAACGAAAGTTGTC (((..(((....)))))) | -10 kcal/mol | 34.1 °C |
| GGGTCAGGAAACTGATCC ((.((((....)))).)) | -38.9 kcal/mol | 51.9 °C |
| GTCTCCGGAAACGAAGAC ((((.((....)).)))) | -25.9 kcal/mol | 41.9 °C |
| GCAGGATCGAAAGATTGC (((..(((....)))))) | -19.8 kcal/mol | 31.4 °C |
| GCACGTGGAAACACGCAC (..((((....))))..) | -9.68 kcal/mol | 29.2 °C |
| GGGAGCGCGAAAGCGCCC (((..(((....)))))) | -10.1 kcal/mol | 58.6 °C |

| Sequence | folding enthalpy [1] | Tm [2] |
| --- | --- | --- |
| GTGATGGGAAACCATTGC (..((((....))))..) | -23.6 kcal/mol | 33.7 °C |
| GCCGTTGGAAACAGCGGC ((((.((....)).)))) | -39.8 kcal/mol | 60.3 °C |
| GCCAGCGAAAGCTTGGC ((((((....))).))) | -27.4 kcal/mol | 63.9 °C |
| GTCAGTGAAAACTGAC ((((((....)))))) | -35.6 kcal/mol | 60.5 °C |
| GATTCCGAAAGGACAATC ((((((....)))..))) | -13.8 kcal/mol | 25.6 °C |
| GTGGGTGGAAACATCCGC (.((.((....)).)).) | -26.3 kcal/mol | 44.2 °C |
| GACGTCGGAAACGATGTC (((.(((....))).))) | -52.2 kcal/mol | 54.7 °C |
| GCGTATGACGC ((((...)))) | -17.5 kcal/mol | 54 °C |
| GATTACGAAAGTAATATC ((((((....)))..))) | -22.1 kcal/mol | 38.6 °C |
| GCGGAGCGAAAGCAACGC (((..((....))..))) | -20.2 kcal/mol | 66.9 °C |
| GCAACAGGAAACTGTCGC ((.((((....)))).)) | -32.1 kcal/mol | 44.2 °C |
| GGATGGCCGAAAGGCTCC (((..(((....)))))) | -11.6 kcal/mol | 37.3 °C |
| GCATAACGAAAGTTGTGC (((.(((....))).))) | -54.7 kcal/mol | 54.7 °C |
| GCCTTAACGAAAGTTGGC (((..(((....)))))) | -26.5 kcal/mol | 43.7 °C |
| CGAGTCGGAAACGAGTCG (((.(((....))).))) | -35.9 kcal/mol | 55.9 °C |
| GCTCCAGCGAAAGCTAGC (((..(((....)))))) | -8.7 kcal/mol | 34 °C |
| GCATGTGAAAACATGC ((((((....)))))) | -38.3 kcal/mol | 64 °C |
| GATGGAGGAAACTCTGTC ((..(((....)))..)) | -21 kcal/mol | 29.1 °C |
| GTCAGCGGAAACGCCAAC ((..(((....)))..)) | -7.36 kcal/mol | 21.8 °C |
| GATCGGGATCCGATC ((((((...)))))) | -39.3 kcal/mol | 55.6 °C |
| TGCATGAAAATGCA (((((....))))) | -19.8 kcal/mol | 52 °C |
| GCACACGAAAGTGGGTGC ((((((....)))..))) | -24.1 kcal/mol | 53.5 °C |
| GTACTTGGAAACAAGTAC (((((((....))))))) | -33.5 kcal/mol | 56 °C |
